Assay results published in ChEMBL document CHEMBL1131236, “Antitumor agents. 185. Synthesis and biological evaluation of tridemethylthiocolchicine analogues as novel topoisomerase II inhibitors” (J Med Chem, 1998).
In brackets after ≈: the same amount, converted by molar mass.

Assays:
Tubulin alpha chain = Tubulin alpha chain (Sus scrofa, UniProt P02550); experiment: In vitro inhibition of mammalian tubulin polymerization by 50%; Inactive
CAKI-1 [1] = experiment: In vitro growth inhibition of CAKI-1, Kidney carcinoma; type: functional, cell-based; settings: Homo sapiens
How it was run: (§1)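 Human tumor lines screened in-house: KB, A549, MCF-7, CAKI-1 and SK-MEL-2. Read-out was SRB staining with absorbance at 562 nm.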

KB [2] = experiment: In vitro growth inhibition of KB, epidermoid carcinoma of the nasopharynx.; type: functional, cell-based; settings: Homo sapiens; how it was run: as §1
SK-MEL-2 [3] = experiment: In vitro growth inhibition of SK-MEL-2, malignant melanoma.; type: functional, cell-based; settings: Homo sapiens; how it was run: as §1
CAKI-1 [4] = experiment: (§2) In vitro percent inhibition of CAKI-1, Kidney carcinoma; type: functional, Homo sapiens; design: concentration or dose not given beside the values
A549 [5] = experiment: In vitro percent inhibition of A549, lung carcinoma.; type: functional, Homo sapiens
DNA topoisomerase II = DNA topoisomerase II (Homo sapiens, UniProt P11388+Q02880); experiment: In vitro inhibitory activity at 100 uM against topoisomerase II measured as ATP-dependent unknotting of P4 DNA compared to enzyme and DNA control.; type: protein assay
[6] = biological target: T1, DNA topoisomerase 1 (Homo sapiens) (UniProt P11387); experiment: In vitro inhibitory activity at 100 uM against topoisomerase I measured as ATP-independent relaxation of supercoiled plasmid DNA compared to enzyme and DNA control.
T1 sequence (whole entry): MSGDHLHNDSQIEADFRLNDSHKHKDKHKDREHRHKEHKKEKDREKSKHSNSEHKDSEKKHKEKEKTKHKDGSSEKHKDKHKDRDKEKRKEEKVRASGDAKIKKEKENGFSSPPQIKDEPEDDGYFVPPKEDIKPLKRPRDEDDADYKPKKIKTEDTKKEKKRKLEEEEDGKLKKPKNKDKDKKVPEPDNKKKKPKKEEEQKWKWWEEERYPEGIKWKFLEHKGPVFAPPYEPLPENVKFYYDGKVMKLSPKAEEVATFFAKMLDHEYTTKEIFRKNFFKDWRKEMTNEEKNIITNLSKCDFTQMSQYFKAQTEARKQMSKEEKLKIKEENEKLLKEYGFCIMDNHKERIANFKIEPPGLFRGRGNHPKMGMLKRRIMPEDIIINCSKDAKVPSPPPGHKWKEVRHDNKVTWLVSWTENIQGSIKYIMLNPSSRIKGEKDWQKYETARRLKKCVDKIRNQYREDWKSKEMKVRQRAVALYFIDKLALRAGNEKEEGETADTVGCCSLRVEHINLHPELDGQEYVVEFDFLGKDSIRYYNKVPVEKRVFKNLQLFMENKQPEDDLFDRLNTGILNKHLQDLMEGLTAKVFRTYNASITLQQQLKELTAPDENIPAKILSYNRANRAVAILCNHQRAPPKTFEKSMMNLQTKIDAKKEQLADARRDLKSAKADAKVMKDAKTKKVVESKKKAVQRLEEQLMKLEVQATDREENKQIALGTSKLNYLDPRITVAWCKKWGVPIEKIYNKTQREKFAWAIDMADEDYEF

SK-MEL-2 [7] = experiment: In vitro percent inhibition of SK-MEL-2 cells, malignant melanoma.; type: functional, Homo sapiens; design: concentration or dose not given beside the values
MCF7 [8] = experiment: In vitro growth inhibition of MCF-7, breast adenocarcinoma.; type: functional, cell-based; settings: Homo sapiens; how it was run: as §1
A549 [9] = experiment: In vitro growth inhibition of A549, lung carcinoma.; type: functional, cell-based; settings: Homo sapiens; how it was run: as §1
MCF7 [10] = experiment: In vitro percent inhibition of MCF-7, breast adenocarcinoma.; type: functional, Homo sapiens
Tubulin = type: protein-complex assay
CAKI-1 [11] = experiment: In vitro percent inhibition of CAKI-1, Kidney carcinoma; Range 12-38; type: functional, Homo sapiens
A549 [12] = experiment: In vitro percent inhibition of A549, lung carcinoma.; Range 18-43
SK-MEL-2 [13] = experiment: In vitro percent inhibition of SK-MEL-2 cells, malignant melanoma.; Range 26-41; type: functional, Homo sapiens
MCF7 [14] = experiment: In vitro percent inhibition of MCF-7, breast adenocarcinoma.; Range 23-48; type: functional, Homo sapiens
A549 (Homo sapiens) = experiment: In vitro percent inhibition of A549, lung carcinoma
KB [15] = experiment: In vitro epidermoid carcinoma of the nasopharynx; type: functional, Homo sapiens; how it was run: as §1
CAKI-1 [16] = experiment: as §2; type: functional, Homo sapiens
KB [17] = experiment: In vitro percent inhibition of KB, epidermoid carcinoma of the nasopharynx.; type: functional, Homo sapiens
SK-MEL-2 [18] = experiment: In vitro percent inhibition of SK-MEL-2, malignant melanoma.; type: functional, Homo sapiens

Chain of Tubulin alpha chain (P02550 whole entry, looked up): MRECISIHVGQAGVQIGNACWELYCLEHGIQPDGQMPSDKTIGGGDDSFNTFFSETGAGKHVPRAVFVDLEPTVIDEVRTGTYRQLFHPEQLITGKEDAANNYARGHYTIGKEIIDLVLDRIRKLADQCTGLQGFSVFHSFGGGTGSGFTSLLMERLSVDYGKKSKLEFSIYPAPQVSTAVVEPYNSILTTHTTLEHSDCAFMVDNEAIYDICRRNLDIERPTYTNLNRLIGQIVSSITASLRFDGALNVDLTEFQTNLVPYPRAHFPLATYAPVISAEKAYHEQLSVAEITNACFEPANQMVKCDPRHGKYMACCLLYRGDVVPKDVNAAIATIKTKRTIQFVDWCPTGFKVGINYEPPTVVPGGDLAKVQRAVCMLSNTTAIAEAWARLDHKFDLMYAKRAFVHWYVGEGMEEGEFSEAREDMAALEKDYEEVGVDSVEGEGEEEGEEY

| Structure (SMILES) | EC50 (CAKI-1 [1]) [µg/mL] | EC50 (KB [2]) [µg/mL] | EC50 (SK-MEL-2 [3]) [µg/mL] | Inhibition (CAKI-1 [4]) [%] | inhibition (DNA topoisomerase II) [%] | inhibition [6] [%] | Inhibition (SK-MEL-2 [7]) [%] | EC50 (MCF7 [8]) [µg/mL] | EC50 (A549 [9]) [µg/mL] | IC50 (Tubulin) [µM] | further results |
| --- | --- | --- | --- | --- | --- | --- | --- | --- | --- | --- | --- |
| COc1cc([C@@H]2c3cc4c(cc3[C@@H](O[C@@H]3O[C@@H]5CO[C@@H](C)O[C@H]5[C@H](O)[C@H]3O)[C@H]3COC(=O)[C@H]23)OCO4)cc(OC)c1O [ETOPOSIDE] |  |  |  |  |  |  |  |  |  |  | IC50 (Tubulin alpha chain): Not Active |
| CSc1ccc2c(cc1=O)[C@@H](NC(=O)c1ccc([N+](=O)[O-])cc1)CCc1cc(O)c(O)c(O)c1-2 | > 9.6 | 7.7 (≈ 16 µM) | > 9.6 | 20 | 100 | < 100 | 0 | > 9.6 | > 9.6 | > 40 | Inhibition (A549 [5]): 36%; Inhibition (MCF7 [10]): 38% |
| CCCCCC(=O)N[C@H]1CCc2cc(O)c(O)c(O)c2-c2ccc(SC)c(=O)cc21 |  |  |  |  | 100 | 0 |  |  |  | > 40 |  |
| CSc1ccc2c(cc1=O)[C@@H](NC(=O)c1ccc([N+](=O)[O-])cc1)CCc1cc(OC(C)=O)c(OC(C)=O)c(OC(C)=O)c1-2 | > 0.3 | 2.7 (≈ 4.45 µM) | > 0.3 |  | 0 | 0 |  | > 0.15 | > 0.15 | > 40 | Inhibition (CAKI-1 [11]): 12%; Inhibition (A549 [12]): 18%; Inhibition (SK-MEL-2 [13]): 26%; Inhibition (MCF7 [14]): 23% |
| CSc1ccc2c(cc1=O)[C@@H](NC(=O)c1cc(O)c(O)c(O)c1)CCc1cc(O)c(O)c(O)c1-2 | > 9.6 | 9.6 (≈ 19.9 µM) | > 9.6 | 29 | 100 | 100 | 30 | 8.6 (≈ 17.8 µM) | > 9.6 | > 40 | Inhibition (A549 [5]): 30% |
| CSc1ccc2c(cc1=O)[C@@H](NC(=O)c1ccc(N)cc1)CCc1cc(O)c(O)c(O)c1-2 | > 18 | > 18 | > 18 | 13 |  |  | 0 | 14.8 (≈ 32.9 µM) | > 18 |  | Inhibition (A549 (Homo sapiens)): 39%; Inhibition (KB [15]): 35% |
| CSc1ccc2c(cc1=O)[C@@H](NC(=O)c1ccc(F)cc1)CCc1cc(O)c(O)c(O)c1-2 |  |  |  |  | 100 | 0 |  |  |  | > 40 |  |
| CSc1ccc2c(cc1=O)[C@@H](NC(=O)c1ccc(CBr)cc1)CCc1cc(O)c(O)c(O)c1-2 |  |  |  |  | 100 | 0 |  |  |  | > 40 |  |
| CSc1ccc2c(cc1=O)[C@@H](NC(=O)c1ccccc1[N+](=O)[O-])CCc1cc(O)c(O)c(O)c1-2 |  |  |  |  | 100 | 0 |  |  |  | > 40 |  |
| CSc1ccc2c(cc1=O)[C@@H](NC(=O)c1cc([N+](=O)[O-])cc([N+](=O)[O-])c1)CCc1cc(O)c(O)c(O)c1-2 |  |  |  |  | 100 | 0 |  |  |  | > 40 |  |
| Br.CSc1ccc2c(cc1=O)[C@@H](NC(=O)c1ccc(N)cc1)CCc1cc(O)c(O)c(O)c1-2 | > 19.5 | 4.8 | > 19.5 | 37 |  |  | 42 | 10.7 | 9.7 | > 40 |  |
| COc1cc2c(c(OC)c1OC)-c1ccc(OC)c(=O)cc1[C@@H](NC(C)=O)CC2 [COLCHICINE] | 0.4 (≈ 1 µM) | 0.002 (≈ 0.00501 µM) | 0.008 (≈ 0.02 µM) |  |  |  |  | > 0.4 | 0.022 (≈ 0.0551 µM) |  |  |
| Br.CSc1ccc2c(cc1=O)[C@@H](N)CCc1cc(O)c(O)c(O)c1-2 | > 13.2 | > 13.2 | > 13.2 |  | 100 | 0 |  | > 13.2 | > 13.2 |  | Inhibition (CAKI-1 [16]): 2%; Inhibition (KB [17]): 0%; Inhibition (A549 [5]): 0%; Inhibition (MCF7 [10]): 23%; Inhibition (SK-MEL-2 [18]): 0% |
